Source: ChEMBL document CHEMBL3232882, “N-Acyl-phosphoramidates as potential novel form of gemcitabine prodrugs” (Bioorg Med Chem, 2014)
The source made the active and inactive calls. The rule behind the calls is not given here.

Legend:
Escherichia coli [1] = experiment: Activity of Escherichia coli DNA polymerase 1 without 3' to 5'-exonucleolytic activity after 2 hrs by single base extension reaction based electrophoresis method
Summary of the method: (§1)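 Test compound with KF+ or KF- (1U) in 0.05 M Tris-HCl pH 8.0, 5 mM MgCl2, 1 mM DTT, 2 h at 37 °C, then heat-denatured. Read-out was 20% PAGE/7 M urea, autoradiography and quantitation of n+1 product; dCTP reaction served as control.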

Thermococcus sp. 9oN-7 [2] = experiment: Activity of Thermococcus sp. 9oN-7 therminator DNA polymerase after 2 hrs by single base extension reaction based electrophoresis method
[3] = molecular target: T1, Adenosine 5'-monophosphoramidase HINT1 (Oryctolagus cuniculus, UniProt P80912); experiment: Stability assessed as rabbit recombinant HINT1-mediated compound hydrolysis at 1 mM after 22 hrs by RP-HPLC analysis; format: ADME; details: 1000 µM
Summary of the method: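 Recombinant Hint-1 was expressed from pSGA02-HINT in E. coli BL21, purified on AMP-agarose, and dialysed into 20 mM Tris pH 7.5/150 mM NaCl. Substrate 1 mM in 20 mM Na-HEPES pH 7.2, 0.5 mM MgCl2 with rHint-1, 22 h at 37 °C. Analysed by C18 RP-HPLC at 260 nm via peak integration; mean ± SE of at least duplicate.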

K562 = experiment: Cytotoxicity against human K562 cells assessed as reduction of cell survival after 48 hrs by MTT assay; format: functional, cell-based; details: K562, 48 h
Summary of the method: (§2)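 HUVEC (from fresh umbilical cords, gelatin-coated dishes, RPMI 1640 with 20% FBS, heparin, ECGF) and K562 (RPMI 1640, 10% FCS) were seeded at 7×10^3 per well. After 24 h, exposure for 48 h to compounds from 100 mM aqueous stock, final 1 mM down to 1×10^-6 mM. MTT read at 570/650 nm; untreated = 100%; IC50 from dose-response curves, mean of 2 experiments in triplicate.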

HUVEC = experiment: Cytotoxicity against HUVEC assessed as cell after 48 hrs by MTT assay; format: cell-based; details: Homo sapiens; summary of the method: as §2
HeLa [4] = experiment: Cytotoxicity against human HeLa cells assessed as reduction of cell survival after 72 hrs by MTT assay; format: functional, cell-based
Summary of the method: (§3)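 HeLa seeded at 7×10^3 and CFPAC at 10^4 per well in RPMI 1640 with 10% FCS under 5% CO2. After 24 h, exposure to compounds (aqueous 100 mM stock; final 1 mM to 1×10^-6 mM) for 72 or 96 h. MTT 2 h, formazan dissolved in 20% SDS/50% DMF pH 4.7, A570/650. Untreated cells = 100%; IC50 from dose-response curves, 2 independent experiments in triplicate.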

HeLa [5] = experiment: Cytotoxicity against human HeLa cells assessed as reduction of cell survival after 96 hrs by MTT assay; format: functional, cell-based; summary of the method: as §3
CFPAC-1 [6] = experiment: Cytotoxicity against human CFPAC-1 cells assessed as reduction of cell survival after 72 hrs by MTT assay; format: functional, cell-based; details: CFPAC-1, 72 h; summary of the method: as §3
CFPAC-1 [7] = experiment: Cytotoxicity against human CFPAC-1 cells assessed as reduction of cell survival after 96 hrs by MTT assay; format: functional, cell-based; details: CFPAC-1, 96 h; summary of the method: as §3
Escherichia coli [8] = experiment: Activity of Escherichia coli DNA polymerase 1 with 3' to 5'-exonucleolytic activity after 2 hrs by single base extension reaction based electrophoresis method; summary of the method: as §1
[9] = Inhibition of Escherichia coli DNA polymerase 1 with 3' to 5'-exonucleolytic activity using dCTP as substrate assessed as single base extension reaction after 2 hrs
Summary of the method: (§4)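 Compound (0.4–2.0 mM; 1- to 5-fold over dCTP) added together with 0.4 mM dCTP in 0.05 M Tris-HCl pH 8.0, 5 mM MgCl2, 1 mM DTT, 2 h at 37 °C. The n+1 product was quantified after 20% PAGE/7 M urea and autoradiography; EC50 is the concentration giving 50% inhibition.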

[10] = Inhibition of Escherichia coli DNA polymerase 1 without 3' to 5'-exonucleolytic activity using dCTP as substrate assessed as single base extension reaction after 2 hrs; summary of the method: as §4
[11] = molecular target: T2, DNA polymerase alpha catalytic subunit (Homo sapiens, UniProt P09884); experiment: Inhibition of human DNA polymerase alpha using dCTP as substrate assessed as single base extension reaction after 2 hrs
T2 sequence (P09884 whole entry): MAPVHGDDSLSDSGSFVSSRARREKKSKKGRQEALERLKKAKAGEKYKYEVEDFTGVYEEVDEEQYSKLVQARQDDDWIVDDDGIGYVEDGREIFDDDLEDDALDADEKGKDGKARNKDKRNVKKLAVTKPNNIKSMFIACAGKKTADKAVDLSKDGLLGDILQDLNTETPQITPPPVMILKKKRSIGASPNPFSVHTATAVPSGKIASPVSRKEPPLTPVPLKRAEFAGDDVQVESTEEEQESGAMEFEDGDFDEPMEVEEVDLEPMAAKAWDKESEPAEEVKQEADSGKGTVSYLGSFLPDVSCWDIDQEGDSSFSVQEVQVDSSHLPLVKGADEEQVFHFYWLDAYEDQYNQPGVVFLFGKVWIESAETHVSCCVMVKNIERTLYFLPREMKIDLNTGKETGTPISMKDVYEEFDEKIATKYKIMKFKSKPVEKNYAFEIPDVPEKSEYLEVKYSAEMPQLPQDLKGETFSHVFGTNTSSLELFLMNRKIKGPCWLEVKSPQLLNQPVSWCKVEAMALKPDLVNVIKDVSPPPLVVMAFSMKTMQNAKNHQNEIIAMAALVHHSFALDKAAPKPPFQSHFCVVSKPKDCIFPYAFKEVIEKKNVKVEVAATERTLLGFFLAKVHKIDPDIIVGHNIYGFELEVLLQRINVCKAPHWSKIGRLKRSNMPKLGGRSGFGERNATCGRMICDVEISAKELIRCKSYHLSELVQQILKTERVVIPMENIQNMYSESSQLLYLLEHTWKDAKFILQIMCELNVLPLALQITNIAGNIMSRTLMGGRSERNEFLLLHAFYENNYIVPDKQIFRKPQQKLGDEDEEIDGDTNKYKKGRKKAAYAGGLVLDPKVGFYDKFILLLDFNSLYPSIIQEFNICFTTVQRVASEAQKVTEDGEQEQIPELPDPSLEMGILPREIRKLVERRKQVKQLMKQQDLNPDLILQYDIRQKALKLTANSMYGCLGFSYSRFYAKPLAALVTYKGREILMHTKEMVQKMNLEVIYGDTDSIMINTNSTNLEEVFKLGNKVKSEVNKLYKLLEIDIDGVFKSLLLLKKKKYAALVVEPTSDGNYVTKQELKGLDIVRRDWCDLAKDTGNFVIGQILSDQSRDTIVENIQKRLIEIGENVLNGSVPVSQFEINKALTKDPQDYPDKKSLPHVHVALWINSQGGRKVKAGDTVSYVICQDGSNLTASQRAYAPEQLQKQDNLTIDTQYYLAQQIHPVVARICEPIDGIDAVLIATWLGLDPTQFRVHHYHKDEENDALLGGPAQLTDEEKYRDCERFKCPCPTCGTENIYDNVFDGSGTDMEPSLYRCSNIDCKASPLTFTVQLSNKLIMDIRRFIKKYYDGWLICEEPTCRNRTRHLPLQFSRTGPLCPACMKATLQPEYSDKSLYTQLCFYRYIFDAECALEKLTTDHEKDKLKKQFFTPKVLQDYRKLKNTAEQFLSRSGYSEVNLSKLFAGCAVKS

[12] = molecular target: T3, HINT1 (adenosine 5'-monophosphoramidase) (Homo sapiens, UniProt P49773); experiment: Stability in human HeLa cell lysate assessed as HINT-1-mediated phosphoramidase activity by measuring compound remaining at 1 mM after 22 hrs by RP-HPLC analysis relative to control; format: ADME, cell-based; details: read-out: Stability
Summary of the method: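 HeLa lysate from confluent cells, sonicated in PBS with protease inhibitors. Substrate 1 mM in 20 mM Na-HEPES pH 7.2, 0.5 mM MgCl2, 22 h at 37 °C. Ice-quenched, heat-denatured, centrifuged. C18 RP-HPLC (acetonitrile 0–8% in 0.1 M TEAB pH 7.4) at 260 nm; intact substrate quantified by peak integration; mean ± SE of at least duplicate.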

[13] = molecular target: T3, HINT1 (adenosine 5'-monophosphoramidase); experiment: Stability in human K562 cell lysate assessed as HINT-1-mediated phosphoramidase activity by measuring compound remaining at 1 mM after 22 hrs by RP-HPLC analysis relative to control; format: ADME, cell-based; details: read-out: Stability
Summary of the method: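 K562 lysate from confluent cells, scraped and sonicated in PBS with protease inhibitors. Substrate 1 mM in 20 mM Na-HEPES pH 7.2, 0.5 mM MgCl2, with lysate protein, 22 h at 37 °C. Quenched on ice, heat-denatured, centrifuged. Supernatant analysed by C18 RP-HPLC (0–8% acetonitrile in 0.1 M TEAB pH 7.4, 20 min) at 260 nm. Peaks integrated; products identified by co-injection; mean ± SE, at least duplicate.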

Thermococcus sp. 9oN-7 [14] = experiment: Inhibition of Thermococcus sp. 9oN-7 therminator DNA polymerase assessed as single base extended product level after 1 hr by single base extension reaction based electrophoresis method; set-up: concentration or dose not given beside the values
[15] = molecular target: T1, Adenosine 5'-monophosphoramidase HINT1; experiment: Drug metabolism assessed as recombinant rabbit HINT1-mediated hydrolysis of NH2-pdFdC to pdFdC per ug protein at 0.2 mM by RP-HPLC analysis; format: ADME; details: 200 µM
Summary of the method: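 Recombinant Hint-1 expressed in E. coli BL21 from pSGA02-HINT, purified by AMP-agarose affinity; hydrolysis of NH2-pdFdC to pdFdC at 0.2 mM substrate, activity expressed per µg protein; products followed by RP-HPLC on C18 column with acetonitrile gradient in 0.1 M triethylammonium bicarbonate, pH 7.4, peak areas integrated.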

T3 sequence (P49773 whole entry): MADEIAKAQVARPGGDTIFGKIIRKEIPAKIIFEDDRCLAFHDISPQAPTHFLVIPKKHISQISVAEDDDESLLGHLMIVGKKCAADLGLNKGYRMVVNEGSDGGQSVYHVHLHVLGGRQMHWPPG
T1 sequence (P80912 whole entry): as the sequence (P49773 whole entry) above, with R37Q, V65A, D69A, N91K, H122N counted along it

Compound | Activity (Escherichia coli [1]) | Activity (Thermococcus sp. 9oN-7 [2]) | Stability [3] | IC50 (K562) [µM] | IC50 (HUVEC) [µM] | IC50 (HeLa [4]) [µM] | IC50 (HeLa [5]) [µM] | IC50 (CFPAC-1 [6]) [µM] | IC50 (CFPAC-1 [7]) [µM] | Activity (Escherichia coli [8]) | EC50 [9] [µM] | EC50 [10] [µM] | EC50 [11] [µM] | remaining at 22 h, 1000 µM [12] [%] | remaining at 22 h, 1000 µM [13] [%] | Activity (Thermococcus sp. 9oN-7 [14]) [%] | Drug metabolism [15] [nmol/min/µg]
CC(=O)N1CCC[C@H]1C(=O)NP(=O)(S)OC[C@H]1O[C@@H](n2ccc(N)nc2=O)C(F)(F)[C@@H]1O (some centres undefined) | inactive | inactive | Stable | > 1000 | 800 | 500 | 450 | 350 | 310 | inactive | > 2000 | > 2000 | > 500 | 100 | 85.3 | 100 | –
CC(=O)N[C@@H](Cc1ccccc1)C(=O)NP(=O)(O)OC[C@H]1O[C@@H](n2ccc(N)nc2=O)C(F)(F)[C@@H]1O | inactive | inactive | Stable | 80 | 200 | > 1000 | 45 | 0.42 | 0.45 | inactive | > 2000 | > 2000 | > 500 | 71 | 45.9 | 100 | –
Nc1ncnc2c1ncn2[C@@H]1O[C@H](COP(N)(=O)O)[C@@H](O)[C@H]1O | – | – | – | – | – | – | – | – | – | – | – | – | – | – | – | – | 1.71
CC(=O)N1CCC[C@H]1C(=O)NP(=O)(O)OC[C@H]1O[C@@H](n2ccc(N)nc2=O)C(F)(F)[C@@H]1O | inactive | inactive | Stable | 30 | 10 | 80 | 0.8 | 0.62 | 0.55 | inactive | 680 | 1160 | 410 | 89.6 | 80.2 | 100 | –
